# Compound activity deposited in PubChem BioAssay by The Scripps Research Institute Molecular Screening Center.
# Fam108B inh – blocks mouse Fam108B hydrolase in RBBP9 counter-screen. recombinant Fam108B, FP-Rh probe fluorescence polarization. inhibition, % at 9.51 µM. actives 0.33% (n = 300,000). AID 1947;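 active = inhibition above the screen mean inhibition plus 3 SD, computed separately per campaign, cut at about 18% in these data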;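 note: inhibitors lower polarization as less probe binds the enzyme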
# PME-1 inh – PME-1 (human) inhibition; inhibition, % at 5.9 µM; actives 0.53% (n = 320,000); recombinant PME-1, FP-Rh probe fluorescence polarization;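 active = inhibition above the campaign mean of all compounds plus 3 SD, cut at about 26% in these data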;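 note: competitive labeling of PME-1 active site by serine hydrolase directed probe; 0% = PME-1 with DMSO and 100% = wells lacking PME-1 enzyme; inhibitors block probe labeling so polarization falls and inhibition rises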
# PAD4 FP inh – inhibitors of human PAD4; Q9UM07; actives 0.41% (n = 330,000); recombinant PAD4, RCA probe fluorescence polarization; inhibition, % at 6.36 µM;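 active = percent inhibition above a cutoff equal to the mean of all tested compounds plus 3 SD, cut at about 15% in these data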;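 note: 0% = PAD4 with RCA probe and DMSO and 100% = probe without PAD4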
# PRMT1 inh – PRMT1 (human) inhibition, primary screen; Q99873; recombinant PRMT1, activity-based probe fluorescence polarization; inhibition, % at 2.79 µM; actives 1.3% (n = 370,000);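 active = inhibition above about 21% made by adding two undisclosed values, limit read from the data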
# Target sequence (Q99873 whole entry, looked up): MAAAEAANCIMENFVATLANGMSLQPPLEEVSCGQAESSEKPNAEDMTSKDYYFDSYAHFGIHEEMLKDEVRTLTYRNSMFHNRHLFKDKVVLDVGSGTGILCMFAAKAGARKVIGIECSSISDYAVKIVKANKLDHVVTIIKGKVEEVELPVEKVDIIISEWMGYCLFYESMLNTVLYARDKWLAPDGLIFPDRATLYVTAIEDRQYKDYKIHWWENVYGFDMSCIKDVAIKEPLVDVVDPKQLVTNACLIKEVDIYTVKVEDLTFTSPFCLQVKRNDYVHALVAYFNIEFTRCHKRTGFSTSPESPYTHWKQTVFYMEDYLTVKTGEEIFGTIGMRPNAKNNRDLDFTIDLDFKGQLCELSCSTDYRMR
# RBBP9 inh – human RBBP9 hydrolase inhibition; AID 1515; recombinant RBBP9, FP-Rh probe fluorescence polarization; inhibition, % at 7.94 µM; actives 0.2% (n = 220,000);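 active = inhibition above the campaign mean of all tested compounds plus 3 SD, cut at about 14% in these data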;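 note: plate controls were DMSO wells with RBBP9 for no effect and wells lacking RBBP9 protein for full effect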
#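 Controls: DMSO-treated enzyme wells and wells lacking RBBP9 | Material: RBBP9 protein | Technique: Fluorescence polarization | Replication: Single well per compound, no replicates | Buffer or medium: Tris-NaCl-Pluronic buffer, pH 8.0 | Timing: 30 min compound preincubation, 45 min probe labeling, 25 °C | Read-out basis: Percent inhibition from mP, scaled between DMSO and no-protein wells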
# GSTO1 counter – blocks human GSTO1 in RBBP9 counter-screen | recombinant GSTO1, activity-based probe fluorescence polarization | inhibition, % at 5.96 µM | actives 1.1% (n = 300,000) | AID 1974;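 active = inhibition above the campaign mean inhibition plus 3 SD, cut at about 35% in these data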;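 note: 0% = GSTO1-1 with DMSO and 100% = wells lacking GSTO1-1 enzyme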
# Target sequence (P78417 whole entry, looked up): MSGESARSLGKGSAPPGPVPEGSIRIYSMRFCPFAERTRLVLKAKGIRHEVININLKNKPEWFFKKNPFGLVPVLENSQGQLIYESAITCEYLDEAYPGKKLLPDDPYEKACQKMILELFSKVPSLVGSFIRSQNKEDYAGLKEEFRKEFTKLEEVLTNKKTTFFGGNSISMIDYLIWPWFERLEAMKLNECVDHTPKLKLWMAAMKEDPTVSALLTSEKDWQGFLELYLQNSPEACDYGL
# GSTO1 confirm – GSTO1 (human) inhibition, confirmation; shares compounds with GSTO1 counter; recombinant GSTO1, probe fluorescence polarization; inhibition, % at 5.96 µM; actives 54% (n = 2,400); AID 2176;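 active = inhibition above the primary screen's cutoff, its mean inhibition plus 3 SD, cut at about 35% in these data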;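 note: loss of polarization as inhibitors block binding of rhodamine sulfonate ester activity probe; 0% = GSTO1 with DMSO and 100% = wells lacking GSTO1 enzyme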
# PAD4 confirm – PAD4 (human) inhibition, confirmed; actives 28% (n = 1,200); inhibition, % at 6.36 µM; recombinant PAD4, RCA probe fluorescence polarization; AID 488796; shares compounds with PAD4 FP inh;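 active = mean inhibition across replicates above the hit cutoff set by the earlier primary screen, cut at about 15% in these data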;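 note: inhibitors block active-site labeling by the probe so polarization falls; 0% = PAD4 with probe and DMSO and 100% = probe without PAD4 enzyme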
# PRMT1 confirm – PRMT1 (human) inhibition, FP confirmation. shares compounds with PRMT1 inh. recombinant His-PRMT1, activity-based probe fluorescence polarization. inhibition, % at 2.79 µM. actives 42% (n = 3,300). AID 687036;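 active = mean inhibition across replicates above the hit cutoff derived for the earlier primary screen, cut at about 22% in these data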
# Numbers without * were called inactive; / = not tested or not shown. Rows were chosen to be rich in hits. Some 2.3% of all compounds tested hit in one or more screens of this group.
SMILES,Fam108B inh,PME-1 inh,PAD4 FP inh,PRMT1 inh,RBBP9 inh,GSTO1 counter,PAD4 confirm,others
Cc1ccc(OP2(=O)Nc3cc(C)c(C)cc3S2)cc1 (configuration not stated),/,/,/,67*,/,/,/,PRMT1 confirm=60*
C[C@]12CC[C@@H](O)CC1=CCC1C2CC[C@]2(C)C(=O)[C@H](F)CC12 (some centres not stated),/,/,0,-3,/,/,/,
Cc1[nH]n(-c2ccccc2)c(=O)c1C(c1ccc([N+](=O)[O-])cc1)c1c(C)[nH]n(-c2ccccc2)c1=O,7,4,66*,/,-2,59*,-18,
COC(=O)N(c1ccccc1)P1(=S)OCCO1,-3,-1,-1,30*,-5,1,/,PRMT1 confirm=44*
Cc1cc2c(C(F)(F)F)cc(=O)oc2c2c1NCCC2,2,-1,-3,38*,-4,-7,/,PRMT1 confirm=58*
COc1ccc(CNCCc2c(C)[nH]c3ccc(OC(F)(F)F)cc23)c(OC)c1,0,4,-2,4,/,0,/,
Cc1ccc(-c2nc3ccc(C)cn3c2CC(=O)N(C)C)cc1,3,-5,17*,-5,/,8,10,
COc1cccc(-n2c(CN3CCOCC3)nc3ccc([N+](=O)[O-])cc3c2=O)c1,-5,4,-2,0,/,5,/,
CNCC(=O)c1ccc(O)c(O)c1,/,/,/,5,/,/,/,
Cc1ccc2c(c1)NP(=S)(Oc1ccccc1)N2 (configuration not stated),/,/,/,1,/,/,/,
CCCCn1c(NS(=O)(=O)c2ccccc2)c(C(=O)OCC)c2nc3ccccc3nc21,8,11,63*,5,-8,66*,-13,GSTO1 confirm=66*
CCOC(=O)c1c(N)n(CCN2CCCCC2)c2nc3ccccc3nc12,0,6,2,-3,-1,7,/,
CCOC(=O)C1SC2(C(F)(F)F)CC1(O)c1c(C)cc(C)nc1O2 (configuration not stated),1,-5,-1,73*,7,8,/,PRMT1 confirm=63*
N#CC1(c2ccccc2)CCN(C2CC(=O)N(c3ccc(F)cc3)C2=O)CC1 (configuration not stated),3,7,18*,3,-1,3,3,
O=c1cc(C(F)(F)F)c2cc3c4c(c2o1)CCCN4CCC3,12,16,35*,101*,-16,14,38*,
N#CC1(c2ccccc2)CCN(C2CC(=O)N(c3ccc4c(c3)OCO4)C2=O)CC1 (configuration not stated),-1,-2,-4,5,-9,-5,/,
CCCN(CCC)C(=O)Cc1c(-c2ccc(Cl)cc2)nc2c(Cl)cc(Cl)cn12,12,-4,1,-2,/,5,/,
COCCNC(=O)Cn1cc(C(=O)c2ccccc2F)c2ccccc21,-1,0,-7,-4,/,1,/,
CCCN1CCc2cc(O)cc3c2[C@H]1Cc1ccc(O)c(O)c1-3,0,5,18*,77*,/,89*,-6,GSTO1 confirm=3
Cn1ncnc2c(=O)n(C)c(=O)nc1-2,78*,44*,68*,/,/,94*,66*,GSTO1 confirm=92*
Cc1cc(C=O)c(C)n1CC1CCCO1 (configuration not stated),-1,0,3,-1,-12,1,/,
CCOC(=O)N(c1ccccc1)P1(=S)OCCO1,3,5,0,14,-11,-6,/,
O=C1CN=C(c2cccc(Br)c2)c2cc(Br)ccc2N1,1,2,-2,3,/,6,/,
C=CCn1c(O)c(C=Nc2ccc(N(CC)CC)cc2)c(=O)[nH]c1=O,-3,4,28*,22*,-1,28,5,
C=CCn1c(O)c(C(CC)=Nc2ccc(N(C)C)cc2)c(=O)[nH]c1=O,3,14,30*,33*,11,65*,9,GSTO1 confirm=3
SMILES,Fam108B inh,PME-1 inh,PAD4 FP inh,PRMT1 inh,RBBP9 inh,GSTO1 counter,PAD4 confirm,others
CC(C)(C)Cc1nnc(NC(=O)COc2ccc(Cl)cc2Cl)o1,/,/,/,-1,/,/,/,
C=CCn1c(O)c(C(CC)=Nc2ccc3c(c2)CCC3)c(=O)[nH]c1=O,-3,-3,4,-1,-5,4,/,
COP(=S)(OC)SCN1C(=O)c2ccccc2C1=O,-2,-1,2,59*,3,38*,/,GSTO1 confirm=60*;PRMT1 confirm=76*
COC(=O)C1=C(c2ccc(OC)c(OC)c2)C[C@@H]2CC[C@H]1N2C(=O)NCCOc1ccc(OC)cc1,/,-5,5,0,/,/,/,
CC1=NN(c2ccccc2)C(=O)C1/C=C1\C(=O)NC(=O)N(c2cc(C)cc(C)c2)C1=O (configuration not stated),0,-5,26*,3,0,36*,3,
C=C1C(=O)OC2CC3(C)OC3CCC(C)=CC(OC(C)=O)C12 (configuration not stated),/,/,/,4,/,/,/,
CN(C)C(=O)Oc1cccc2c(OC(=O)N(C)C)cccc12,3,-5,24*,1,2,8,7,
O=c1[nH]c(=S)n(-c2ccccc2F)c(O)c1C=Nc1ccc(N2CCOCC2)cc1,0,10,17*,16,0,43*,3,
CCOC(=O)[C@]12Cc3cc(OC)c(OC)cc3[C@H]1N(Cc1ccccc1)C(=O)c1ccccc12,/,/,/,-2,/,/,/,
O=C(CCc1nnc2ccc(NCc3ccccc3)nn12)N1CCC2(CC1)OCCO2,-8,-4,-13,0,/,4,/,
COC(=O)C1=C(c2ccccc2OCc2ccccc2)C[C@@H]2CC[C@H]1N2C(=O)NCc1ccc(Br)cc1,/,0,0,0,/,/,/,
CCCCn1c(O)c(C(C)=NCCCn2ccnc2)c(=O)[nH]c1=O,3,0,27*,0,1,9,16*,
Cc1ccccc1NC(=O)Cc1nc(COC(=O)Cc2ccccc2)cs1,/,18,47*,2,/,/,-8,
Nc1c(C(=O)OCc2ccccc2)c2nc3ccccc3nc2n1Cc1cccs1,-9,5,25*,2,-20,51*,-4,GSTO1 confirm=30
Cc1cc(Cl)nc(N)n1,-4,-9,1,-2,-13,-3,/,
CN1CCc2cc3c(c4c2C1Cc1ccccc1-4)OCO3 (configuration not stated),16,13,58*,51*,/,77*,-12,GSTO1 confirm=63*
O=C(O)C1C2CCC(O2)C1C(=O)Nc1ccc(F)c(F)c1 (configuration not stated),2,4,1,-2,/,3,/,
